Results: ChEMBL document CHEMBL4392839, “Syntheses and bioactivities of songorine derivatives as novel G protein-coupled receptor antagonists” (Bioorg Med Chem, 2019)

Experiments:
Mus musculus = species: Mus musculus; experiment: Antagonist activity at mouse GPCR at 10 ng/L by double antibody sandwich ELISA relative to control
[1] = Antagonist activity at mouse GPCR by double antibody sandwich ELISA
Summary of the method: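 Double-antibody sandwich ELISA measuring mouse GPCR content, with a GPCR standard. Sample was mixed with diluted standard (37 ℃, 10 min), added to antibody-coated wells, then HRP conjugate was added (37 ℃, 30 min), followed by chromogens A and B and stop solution. OD450 was read within 5 min. Tested at 10 ng/L, 1 ng/mL, 0.1 μg/mL and 10 μg/mL, 30% DMSO in well. Percent inhibition versus no-inhibitor control (100%) from three independent experiments; IC50 from absorbance.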

Row | SMILES | inhibition (Mus musculus) [%] | IC50 [1] [nM]
1 | C=C1[C@H]2C[C@@]3([C@@H]1OC(C)=O)[C@@H](CC2=O)[C@@]12[C@@H](OC(C)=O)CC[C@@]4(C)CN(CC)[C@H]1[C@@H]3C[C@H]42 | 65.2 | 0.51
2 | C=C1[C@H]2C[C@@]3([C@@H]1OC(=O)CCC)[C@@H](CC2=O)[C@@]12[C@@H](OC(=O)CCC)CC[C@@]4(C)CN(CC)[C@H]1[C@@H]3C[C@H]42 | 77.4 | 0.14
3 | C=C1[C@H]2C[C@@]3([C@@H]1OC(=O)CC)[C@@H](C/C2=N/OC(=O)CC)[C@@]12[C@@H](OC(=O)CC)CC[C@@]4(C)CN(CC)[C@H]1[C@@H]3C[C@H]42 | 36.4 | > 10
4 | CCN1C[C@]2(C)CC[C@H](O)[C@]34[C@@H]1[C@H](C[C@H]23)[C@@]12C[C@@H](C(=O)C[C@H]14)C(CO)(OC(=O)c1cccc(Cl)c1)[C@H]2O (stereo not given in full) | 68.7 | 0.23
5 | C=C1[C@H]2C[C@@]3([C@@H]1OC(=O)CC)[C@@H](CC2=O)[C@@]12[C@@H](OC(=O)CC)CC[C@@]4(C)CN(CC)[C@H]1[C@@H]3C[C@H]42 | 65.9 | 0.59
6 | C=C1[C@H]2C[C@@]3([C@@H]1OC(=O)CC)[C@@H](C/C2=N/OC(=O)CC)[C@@]12[C@@H]4[C@@H]3C[C@@H]1[C@@](C)(CC[C@@H]2O)CN4CC | 50.3 | 3.65
7 | C=C1[C@H]2C[C@@]3([C@@H]1OC(=O)c1ccccc1)[C@@H](CC2=O)[C@@]12[C@@H]4[C@@H]3C[C@@H]1[C@@](C)(CC[C@@H]2O)CN4CC | 37.7 | 4.5
8 | C=C1[C@H]2C[C@@]3([C@@H]1OC(=O)COCC)[C@@H](CC2=O)[C@@]12[C@@H](OC(=O)COCC)CC[C@@]4(C)CN(CC)[C@H]1[C@@H]3C[C@H]42 | 55 | 5.91
9 | C=C1[C@H]2C[C@@]3([C@@H]1O)[C@@H](C/C2=N/NS(=O)(=O)c1ccc(C)cc1)[C@@]12[C@@H]4[C@@H]3C[C@@H]1[C@@](C)(CC[C@@H]2O)CN4CC | 37.7 | > 10
10 | C=C1[C@H]2C[C@@]3([C@@H]1O)[C@@H](CC2=O)[C@@]12[C@@H]4[C@@H]3C[C@@H]1[C@@](C)(CC[C@@H]2O)CN4CC | 62.8 | 3.21
11 | C=C1[C@H]2C[C@@]3([C@@H]1OC(=O)/C=C/c1ccccc1)[C@@H](CC2=O)[C@@]12[C@@H]4[C@@H]3C[C@@H]1[C@@](C)(CC[C@@H]2O)CN4CC | 57.1 | 0.29
12 | C=C1[C@H]2C[C@@]3([C@@H]1OC(C)=O)[C@@H](CC2=O)[C@@]12[C@@H]4[C@@H]3C[C@@H]1[C@@](C)(CC[C@@H]2O)CN4CC | 48.6 | 2.62
13 | C=C1C(=O)[C@]23C[C@H]1C(=O)C[C@H]2[C@@]12C(=O)CC[C@@]4(C)CN(CC)[C@H]1[C@@H]3C[C@H]42 | 34.6 | > 10
14 | C=C1[C@H]2C[C@@]3([C@@H]1O)[C@@H](C[C@H]2O)[C@@]12[C@@H]4[C@@H]3C[C@@H]1[C@@](C)(CC[C@@H]2O)CN4CC | 46.3 | > 10
15 | C=C1[C@H]2C[C@@]3([C@@H]1O)[C@@H](C/C2=N/O)[C@@]12[C@@H]4[C@@H]3C[C@@H]1[C@@](C)(CC[C@@H]2O)CN4CC | 73.3 | 0.55
16 | C=C1[C@H]2C[C@@]3([C@@H]1OC(=O)COC)[C@@H](CC2=O)[C@@]12[C@@H](OC(=O)COC)CC[C@@]4(C)CN(CC)[C@H]1[C@@H]3C[C@H]42 | 85.3 | 0.08
17 | C=C1[C@H]2C[C@@]3([C@@H]1S)[C@@H](CC2=S)[C@@]12[C@@H]4[C@@H]3C[C@@H]1[C@@](C)(CC[C@@H]2S)CN4CC | 39.3 | > 10
18 | C=C1C(=O)[C@]23C[C@H]1C(=O)C[C@H]2[C@@]12[C@@H]4[C@@H]3C[C@@H]1[C@@](C)(CC[C@@H]2O)CN4CC | 54.6 | 9.99
19 | C=C1[C@H]2C[C@@]3([C@@H]1O)[C@@H](C[C@@H]2O)[C@@]12[C@@H]4[C@@H]3C[C@@H]1[C@@](C)(CC[C@@H]2O)CN4CC | 39.4 | > 10
20 | C=C1[C@H]2C[C@@]3([C@@H]1OC(=O)CCC)[C@@H](CC2=O)[C@@]12[C@@H]4[C@@H]3C[C@@H]1[C@@](C)(CC[C@@H]2O)CN4CC | 49.8 | 8.68
